# In ChEMBL document CHEMBL1275508, “Edelfosine induces an apoptotic process in Leishmania infantum that is regulated by the ectopic expression of Bcl-XL and Hrk” (2008):
# Assays:
# Leishmania infantum [1] = experiment: Antimicrobial activity against Leishmania infantum promastigotes assessed as increase in DNA degradation after 24 hrs by flow cytometry; format: functional, organism-based
# Summary of the method: (§1)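 Exponentially growing L. infantum promastigotes (2 × 10^6/ml, strain M/CAN/ES/96/BCN150 MON-1) exposed 24 h to increasing drug concentrations; DNA content analysed by flow cytometry, scoring percentage of hypodiploid cells as DNA degradation.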
# Leishmania infantum [2] = experiment: Induction of apoptosis in Leishmania infantum promastigotes cells harboring with plasmid pX63 carrying Bcl-XL gene at 40 uM after 24 hrs by TUNEL assay; format: functional
# Summary of the method: (§2)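 Wild-type promastigotes or those transfected with empty pX63, pX63-bcl-XL (HA-tagged) or pX63-hrk (FLAG-tagged) left untreated or exposed to 40 µM drug for 24 h; DNA nicks labelled by TUNEL, imaged by confocal microscopy with PI and DIC; percentage TUNEL-positive cells from image analysis, mean ± SD, n = 3.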
# Leishmania infantum [3] = experiment: Antimicrobial activity against Leishmania infantum promastigotes; format: functional; details: read-out: LD50 (the source's name)
# Summary of the method: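 L. infantum promastigotes (M/CAN/ES/96/BCN150 MON-1), exponentially growing at 2 × 10^6 parasites/ml, incubated 24 h with increasing drug concentrations; stained with 5 µM propidium iodide and dead (PI-positive) parasites counted by flow cytometry; 50% lethal dose estimated from concentration–response fit.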
# Leishmania infantum [4] = experiment: Antimicrobial activity against Leishmania infantum promastigotes assessed as increase in hypodiploid cell formation after 24 hrs by flow cytometry; format: functional, organism-based; summary of the method: as §1
# Leishmania infantum [5] = experiment: Induction of apoptosis in wild-type Leishmania infantum promastigotes cells at 40 uM after 24 hrs by TUNEL assay; format: functional; summary of the method: as §2
# Leishmania infantum [6] = experiment: Induction of apoptosis in Leishmania infantum promastigotes cells harboring with plasmid pX63 carrying Hrk gene at 40 uM after 24 hrs by TUNEL assay; format: functional; summary of the method: as §2
# Leishmania infantum [7] = experiment: Induction of apoptosis in Leishmania infantum promastigotes cells harboring pX63 expression vector at 40 uM after 24 hrs by TUNEL assay; format: functional; summary of the method: as §2
Structure (SMILES),Activity (Leishmania infantum [1]),Activity (Leishmania infantum [2]) [%],LC50 (Leishmania infantum [3]) [µM],Activity (Leishmania infantum [4]),Activity (Leishmania infantum [5]) [%],Activity (Leishmania infantum [6]) [%],Activity (Leishmania infantum [7]) [%]
CCCCCCCCCCCCCCCCCCOCC(COP(=O)([O-])OCC[N+](C)(C)C)OC (stereo not given) [EDELFOSINE],Dose-dependent effect,26.7,27,Dose-dependent effect,42.5,92.5,47.4
CCCCCCCCCCCCCCCCOP(=O)([O-])OCC[N+](C)(C)C [MILTEFOSINE],Dose-dependent effect,,47,Dose-dependent effect,,,
